{
  "source": "ChEMBL document CHEMBL1255240",
  "about": "“The mitochondrion is a site of trypanocidal action of the aromatic diamidine DB75 in bloodstream forms of Trypanosoma brucei” (Antimicrob Agents Chemother, 2008)",
  "key": {"[1]": {"test_system": "Trypanosoma brucei brucei", "experiment": "Antimicrobial activity against Trypanosoma brucei brucei 427 bloodstream form assessed as reduction in mitochondrial membrane potential at 10 uM using rhodamine 123 exclusion test", "assay_type": "functional, organism-based", "outline": "(§1)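 Rat-derived bloodstream cells washed in Tes buffer pH 7.5 (10 mM glucose, 1.0% fatty acid-free BSA) at room temperature. Cells at 10^7/ml pretreated with compound for the stated time, then 250 nM Rh123 for 2 min. Diluted 1:10 and flow cytometry (excitation 507, emission 529 nm) on 20,000 cells. % decrease in mean fluorescence versus untreated cells; at least three independent experiments.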"}, "[2]": {"test_system": "Trypanosoma brucei brucei", "experiment": "Inhibition of respiration in Trypanosoma brucei brucei 427 bloodstream form mitochondria using glycerol-3-phosphate as substrate at 2 mM", "assay_type": "functional", "outline": "(§2)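 Bloodstream trypanosomes were taken from infected rat blood and purified on DE52. They were lysed with glass beads, and a mitochondrial fraction was isolated by differential centrifugation at 0–4°C. Mitochondria at 0.8 mg/ml were held in mannitol/HEPES/EGTA/MgSO4 buffer, pH 7.4, without glucose, with 20 mM L-α-glycerol phosphate as substrate. Compound was added after a stable reading (about 2 min), and O2 consumption was recorded by oxygen electrode at 37°C.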"}, "[3]": {"test_system": "Trypanosoma brucei brucei", "experiment": "Inhibition of respiration in Trypanosoma brucei brucei 427 bloodstream form mitochondria using glycerol-3-phosphate as substrate at 10 uM", "assay_type": "functional", "outline": "as §2"}, "[4]": {"test_system": "Trypanosoma brucei brucei", "experiment": "Antimicrobial activity against Trypanosoma brucei brucei 427 bloodstream form assessed as inhibition of mitochondrial ATPase activity at 50 uM after 10 mins", "assay_type": "functional", "outline": "(§3)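 Bloodstream-form mitochondrial fraction, 100 μg protein, in 20 mM Tris-HCl pH 7.4 with 15 mM KH2PO4, 0.6 M sorbitol, 10 mM MgSO4 and 2.5 mg/ml fatty acid-free BSA. Pre-incubated 10 min on ice with compound (final 10, 50 or 100 μM; oligomycin 50 μM pretreatment where combined), then 0.20 mM ATP for 30 min at 30°C. Perchloric acid quench; remaining ATP by luciferase against a standard curve, blank subtracted. Activity relative to untreated control (100%). Duplicates; three independent experiments.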"}, "[5]": {"test_system": "Trypanosoma brucei brucei", "experiment": "Antimicrobial activity against Trypanosoma brucei brucei 427 bloodstream form assessed as reduction in mitochondrial membrane potential at 10 uM after 5 mins using rhodamine 123 exclusion test relative to control", "assay_type": "functional", "parameters": "scale not given: the % may be the effect or the level left", "outline": "as §1"}, "[6]": {"test_system": "Trypanosoma brucei brucei", "experiment": "Antimicrobial activity against Trypanosoma brucei brucei 427 bloodstream form assessed as reduction in mitochondrial membrane potential at 10 uM after 1 min using rhodamine 123 exclusion test", "assay_type": "functional", "parameters": "scale not given: the % may be the effect or the level left", "outline": "as §1"}, "[7]": {"test_system": "Trypanosoma brucei brucei", "experiment": "Antimicrobial activity against Trypanosoma brucei brucei 427 bloodstream form assessed as reduction in mitochondrial membrane potential at 1 uM after 1 min using rhodamine 123 exclusion test", "assay_type": "functional, organism-based", "outline": "as §1"}, "[8]": {"experiment": "Drug uptake in Trypanosoma brucei brucei 427 bloodstream form nucleus at 1 uM after 5 mins by fluorescence microscopy", "assay_type": "ADME", "outline": "(§4)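 Cells (about 10^6) incubated with 1.0 μM compound in cBMEM (MEM-based, 10% heat-inactivated FBS) at 37°C, 5% CO2. Aliquots taken at set times, pelleted, and dried films examined by UV fluorescence microscopy. Intrinsic blue fluorescence (excitation 365, emission 465 nm) scored in nucleus and kinetoplast.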"}, "[9]": {"test_system": "Trypanosoma brucei brucei", "experiment": "Antimicrobial activity against Trypanosoma brucei brucei 427 bloodstream form assessed as inhibition of glucose-dependent cellular respiration", "assay_type": "functional, organism-based", "outline": "(§5)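 Bloodstream trypanosomes from infected rat blood, DE52-purified, washed once in mannitol-based buffer pH 7.4 (220 mM mannitol, 25 mM HEPES, 2 mM EGTA, 5 mM MgSO4) with 20 mM glucose. O2 uptake of 2.0 × 10^6 cells/ml recorded with an oxygen electrode at 37°C. % inhibition from the rates just before vs after compound addition. Two independent experiments.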"}, "[10]": {"test_system": "Trypanosoma brucei brucei", "experiment": "Antimicrobial activity against Trypanosoma brucei brucei 427 bloodstream form assessed as inhibition of mitochondrial ATPase activity at 100 uM after 10 mins", "assay_type": "functional", "parameters": "scale not given: the % may be the effect or the level left", "outline": "as §3"}, "[11]": {"experiment": "Drug uptake in Trypanosoma brucei brucei 427 bloodstream form mitochondria at 100 uM after 5 mins by fluorescence microscopy", "assay_type": "ADME", "outline": "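Living cells (10^6/ml) loaded with 25 nM MitoTracker Red CMXRos for 30 min at 37°C, washed, then given 100 μM compound for 5 min. Immobilised in 1.5% agarose (3.0% mixed 1:1) on a cold slide. Viewed with a DAPI-FITC-Texas Red triple filter; pink overlap taken as mitochondrial colocalisation.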"}, "[12]": {"experiment": "Drug uptake in Trypanosoma brucei brucei 427 bloodstream form kinetoplast at 1 uM after 5 mins by fluorescence microscopy", "assay_type": "ADME", "outline": "as §4"}, "[13]": {"test_system": "Trypanosoma brucei brucei", "experiment": "Inhibition of respiration in Trypanosoma brucei brucei 427 bloodstream form mitochondria using glycerol-3-phosphate as substrate at 600 uM", "assay_type": "functional", "outline": "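Mitochondrial fraction from rat-derived bloodstream cells, prepared by glass-bead lysis and differential centrifugation (12,000 × g pellet) at 0–4°C. Suspended to 0.8 mg/ml in glucose-free mannitol buffer pH 7.4 with 20 mM L-α-glycerol phosphate as substrate. O2 uptake by oxygen electrode at 37°C; compound added after a stable reading (about 2 min) and recording continued several minutes.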"}, "[14]": {"test_system": "Trypanosoma brucei brucei", "experiment": "Antimicrobial activity against Trypanosoma brucei brucei 427 bloodstream form assessed as inhibition of mitochondrial ATPase activity 10 uM after 10 mins", "assay_type": "functional", "parameters": "scale not given: the % may be the effect or the level left", "outline": "as §3"}, "[15]": {"test_system": "Trypanosoma brucei brucei", "experiment": "Antimicrobial activity against Trypanosoma brucei brucei 427 bloodstream form assessed as inhibition of mitochondrial ATPase activity pretreated with oligomycin for 10 mins", "assay_type": "functional", "outline": "as §3"}, "[16]": {"test_system": "Trypanosoma brucei brucei", "experiment": "Antimicrobial activity against Trypanosoma brucei brucei 427 bloodstream form assessed as inhibition of glucose-dependent cellular respiration at 300 uM", "assay_type": "functional, organism-based", "outline": "as §5"}, "[17]": {"test_system": "Trypanosoma brucei brucei", "experiment": "Antimicrobial activity against Trypanosoma brucei brucei 427 bloodstream form assessed as reduction in mitochondrial membrane potential at 4 uM after 1 min using rhodamine 123 exclusion test", "assay_type": "functional", "parameters": "scale not given: the % may be the effect or the level left", "outline": "as §1"}, "[18]": {"test_system": "Trypanosoma brucei brucei", "experiment": "Antimicrobial activity against Trypanosoma brucei brucei 427 bloodstream form assessed as reduction in mitochondrial membrane potential at 4 uM after 10 mins using rhodamine 123 exclusion test relative to control", "assay_type": "functional", "parameters": "scale not given: the % may be the effect or the level left", "outline": "as §1"}, "[19]": {"test_system": "Trypanosoma brucei brucei", "experiment": "Antimicrobial activity against Trypanosoma brucei brucei 427 bloodstream form assessed as reduction in mitochondrial membrane potential at 10 uM after 10 mins using rhodamine 123 exclusion test relative to control", "assay_type": "functional", "parameters": "scale not given: the % may be the effect or the level left", "outline": "as §1"}},
  "note": "Active and inactive are the calls of the source. No cut-off for these calls is given here.",
  "data": [
    {"compound": "CCCCCC[C@H]1C(=O)O[C@H](C)[C@H](NC(=O)c2cccc(NC=O)c2O)C(=O)O[C@@H](C)[C@@H]1OC(=O)CC(C)C", "values": [
      {"measurement": "Activity", "setting": "[1]", "value": "inactive"}
    ]},
    {"compound": "O=C(NO)c1ccccc1O", "values": [
      {"measurement": "inhibition", "setting": "[2]", "value": "Active"},
      {"measurement": "inhibition", "setting": "[3]", "value": "Active"}
    ]},
    {"compound": "N#CC(C#N)=NNc1cccc(Cl)c1", "note": "[CARBONYL CYANIDE M-CHLOROPHENYLHYDRAZONE]", "values": [
      {"measurement": "Activity", "setting": "[4]", "value": "inactive"},
      {"measurement": "Activity", "setting": "[5]", "value": 51, "unit": "%"},
      {"measurement": "Activity", "setting": "[6]", "value": 36, "unit": "%"}
    ]},
    {"compound": "N=C(N)c1ccc(-c2ccc(-c3ccc(C(=N)N)cc3)o2)cc1", "note": "[FURAMIDINE]", "values": [
      {"measurement": "Activity", "setting": "[7]", "value": "Active"},
      {"measurement": "Drug uptake", "setting": "[8]", "value": "Active"},
      {"measurement": "IC50", "setting": "[9]", "value": 20, "unit": "µM"},
      {"measurement": "Activity", "setting": "[10]", "value": 47, "unit": "%"},
      {"measurement": "Drug uptake", "setting": "[11]", "value": "Active"},
      {"measurement": "Drug uptake", "setting": "[12]", "value": "Active"},
      {"measurement": "Activity", "setting": "[4]", "value": 47, "unit": "%"},
      {"measurement": "inhibition", "setting": "[13]", "value": "inactive"},
      {"measurement": "Activity", "setting": "[6]", "value": 57, "unit": "%"},
      {"measurement": "Activity", "setting": "[14]", "value": 20, "unit": "%"},
      {"measurement": "Activity", "setting": "[15]", "value": "Active"},
      {"measurement": "Activity", "setting": "[16]", "value": "Active"}
    ]},
    {"compound": "CC[C@H]1/C=C/C=C/C[C@@H](C)[C@H](O)[C@@](C)(O)C(=O)[C@@H](C)[C@H](O)[C@@H](C)C(=O)[C@@H](C)[C@H](O)[C@@H](C)/C=C/C(=O)O[C@@H]2[C@H](C)[C@H](CC1)O[C@]1(CC[C@H](C)[C@H](C[C@@H](C)O)O1)[C@H]2C", "note": "[OLIGOMYCIN]", "values": [
      {"measurement": "Activity", "setting": "[17]", "value": 23, "unit": "%"},
      {"measurement": "Activity", "setting": "[18]", "value": 50, "unit": "%"},
      {"measurement": "Activity", "setting": "[4]", "value": 30, "unit": "%"}
    ]},
    {"compound": "CC(C)[C@@H]1NC(=O)[C@H](C)OC(=O)[C@@H](C(C)C)NC(=O)[C@@H](C(C)C)OC(=O)[C@H](C(C)C)NC(=O)[C@H](C)OC(=O)[C@@H](C(C)C)NC(=O)[C@@H](C(C)C)OC(=O)[C@H](C(C)C)NC(=O)[C@H](C)OC(=O)[C@@H](C(C)C)NC(=O)[C@@H](C(C)C)OC1=O", "note": "[VALINOMYCIN]", "values": [
      {"measurement": "Activity", "setting": "[19]", "value": 70, "unit": "%"}
    ]}
  ]
}
